Reference: ChEMBL document CHEMBL4330086, “Synthesis, in silico experiments and biological evaluation of 1,3,4-trisubstituted pyrazole derivatives as antimalarial agents” (Eur J Med Chem, 2019)
pIC50: −log10 of the molar value. Active and inactive are the calls of the source. The rule behind the calls is not given here.

What was measured:
Erythrocyte [1] = experiment: Antiinflammatory activity in RBC (unknown origin) at 20 ug/ml relative to control
[2] = Acute toxicity in mouse assessed as effect on body weight at 150 mg/kg, po after 3 days; assay type: organism-based; conditions: in vivo, 72 h
Procedure, shortened: (§1)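 Male mice, 25-30 g, six per group, fasted overnight and weighed before dosing. Compounds given as suspensions in aqueous 1% gum acacia. Five dose groups per compound. Toxicity signs, body-weight change and deaths recorded over 3 days after administration.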

[3] = Selectivity ratio of IC50 for antihemolytic activity in RBC (unknown origin) to IC50 for chloroquine resistant Plasmodium falciparum RKL9; assay type: functional
Erythrocyte [4] = experiment: Antihemolytic activity in RBC (unknown origin); assay type: functional
Erythrocyte [5] = experiment: Antiinflammatory activity in RBC (unknown origin) relative to control
PBMC [6] = experiment: Cytotoxicity against human PBMC assessed as reduction in cell viability at 25 ug/ml after 30 mins by Neutral red dye-based phase-contrast inverted microscopic analysis relative to control; conditions: 0.5 h
Procedure, shortened: (§2)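 PBMC were isolated from a healthy donor by Ficoll-Hypaque density-gradient centrifugation and exposed to a range of test concentrations. Viability was scored by neutral red uptake, with retained dye taken as proportional to viable cells with intact membranes.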

PBMC [7] = experiment: Cytotoxicity against human PBMC assessed as reduction in cell viability after 30 mins by Neutral red dye-based phase-contrast inverted microscopic analysis; conditions: 0.5 h
Procedure, shortened: as §2

PBMC [8] = experiment: Cytotoxicity against human PBMC assessed as reduction in cell viability at 100 ug/ml after 30 mins by Neutral red dye-based phase-contrast inverted microscopic analysis relative to control; conditions: 0.5 h
Procedure, shortened: as §2

Plasmodium berghei [9] = experiment: Anti-plasmodial activity against Plasmodium berghei ANKA infected in mouse assessed as suppression in blood parasitemia level at 0.048 mmol/kg/day, po administered as single dose at 24 hrs time interval from day 1 to day 3 and measured 96 hrs post infection by Giemsa staining based microscopic method relative to control; assay type: functional
Procedure, shortened: (§3)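 Swiss albino mice, five per group, were infected i.v. on day 0 with 0.2 ml of 2 x 10^7 P. berghei ANKA parasitized erythrocytes. Oral dosing at 0.048 mmol/kg/day began 2 h later and repeated daily on days 1-3. The vehicle was 7% Tween and 3% ethanol in water. Giemsa smears were read on day 4 (5 fields of ~100 RBC). Suppression was taken against vehicle controls, and survival was tracked per mouse.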

Plasmodium berghei [10] = experiment: Anti-plasmodial activity against Plasmodium berghei ANKA infected in mouse assessed as increase in mean survival time at 0.048 mmol/kg/day, po administered as single dose at 24 hrs time interval from day 1 to day 3 and measured 96 hrs post infection; assay type: functional, organism-based
Procedure, shortened: as §3

Erythrocyte [11] = experiment: Antihemolytic activity in RBC (unknown origin) at 20 ug/ml relative to control
[12] = Acute toxicity in mouse assessed as mouse death at 150 mg/kg, po after 3 days; assay type: organism-based; conditions: in vivo, 72 h
Procedure, shortened: as §1

Erythrocyte [13] = experiment: Antihemolytic activity in RBC (unknown origin) at 40 ug/ml relative to control
Erythrocyte [14] = experiment: Antiinflammatory activity in RBC (unknown origin); assay type: functional
Erythrocyte [15] = experiment: Antihemolytic activity in RBC (unknown origin) relative to control
[16] = Acute toxicity in mouse up to 150 mg/kg, po after 3 days; assay type: organism-based; conditions: in vivo, 72 h
Procedure, shortened: as §1

Plasmodium falciparum [17] = experiment: Anti-plasmodial activity against chloroquine resistant Plasmodium falciparum RKL9 infected in human erythrocytes after 24 hrs by Giemsa staining-based method; assay type: functional, organism-based; conditions: RKL9, 24 h
Procedure, shortened: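 Chloroquine-resistant RKL9 kept in continuous culture (Trager-Jensen). Parasitaemia adjusted to 1-1.5% with fresh human B(+) RBC in RPMI 1640 with 10% AB(+) serum. Two-fold serial dilutions from ethanol stock, duplicate wells, 37°C for 24 h. Giemsa smears scored as schizonts per 100 asexual parasites. Schizont maturation inhibition = 1 − Nt/Nc x 100; IC50 derived.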

Erythrocyte [18] = experiment: Antiinflammatory activity in RBC (unknown origin) at 40 ug/ml relative to control
[19] = Selectivity ratio of IC50 for human PBMC to IC50 for chloroquine resistant Plasmodium falciparum RKL9; assay type: toxicity; conditions: read-out: Ratio IC50
PBMC [20] = experiment: Cytotoxicity against human PBMC assessed as reduction in cell viability at 6.25 ug/ml after 30 mins by Neutral red dye-based phase-contrast inverted microscopic analysis relative to control; conditions: 0.5 h
Procedure, shortened: as §2

Plasmodium berghei [21] = experiment: Anti-plasmodial activity against Plasmodium berghei ANKA infected in mouse assessed as mean survival time at 0.048 mmol/kg/day, po administered as single dose at 24 hrs time interval from day 1 to day 3 and measured 96 hrs post infection (reference value: 4.33 +/- 0.7 day); assay type: functional
Plasmodium falciparum [22] = experiment: Potency index, ratio of chloroquine phosphate IC50 to compound IC50 for anti-plasmodial activity against chloroquine resistant Plasmodium falciparum RKL9 infected in human erythrocytes; assay type: functional
[23] = Selectivity ratio of IC50 for antiinflammatory activity in RBC (unknown origin) to IC50 for chloroquine resistant Plasmodium falciparum RKL9; assay type: functional

Structure (SMILES): COc1ccc(-c2nn(-c3ccccc3)cc2C(=O)N/N=C/c2cc(OC)c(OC)c(OC)c2)cc1
- Activity (Erythrocyte [1]): 17.52%
- Activity [2]: Non-Toxic
- Ratio IC50 [3]: 1700
- Activity (Erythrocyte [4]): 41%
- pIC50 (Erythrocyte [5]): 4.28
- Activity (PBMC [6]): 60%
- pIC50 (PBMC [7]): 4.51
- Activity (PBMC [8]): 77.93%
- Activity (Plasmodium berghei [9]): 93.1%
- Activity (Plasmodium berghei [10]): Active
- Activity (Erythrocyte [11]): 85%
- Activity [12]: Non-Toxic
- Activity (Erythrocyte [13]): 97.8%
- Activity (Erythrocyte [14]): 29.69%
- pIC50 (Erythrocyte [15]): 3.92
- Activity [16]: Non-Toxic
- pIC50 (Plasmodium falciparum [17]): 7.40
- Activity (Erythrocyte [18]): 5.34%
- selectivity ratio [19]: 783
- Activity (PBMC [20]): 43%

Structure (SMILES): CCN(CC)CCCC(C)Nc1ccnc2cc(Cl)ccc12.O=P(O)(O)O.O=P(O)(O)O (stereo not given) [CHLOROQUINE PHOSPHATE]
- Activity (Plasmodium berghei [9]): 100%
- MST (Plasmodium berghei [21]): 12.22 days

Structure (SMILES): COc1ccc(-c2nn(-c3ccccc3)cc2C(=O)NNC=O)cc1
- Activity (Plasmodium berghei [9]): 70.11%
- MST (Plasmodium berghei [21]): 6.66 days

Structure (SMILES): C=CCNC(=S)NNC(=O)c1cn(-c2ccccc2)nc1-c1ccc(OC)cc1
- Activity (Plasmodium berghei [9]): 70.11%
- MST (Plasmodium berghei [21]): 6.66 days

Structure (SMILES): COc1ccc(-c2nn(-c3ccccc3)cc2C(=O)N/N=c2/scc(-c3ccc(Br)cc3)n2-c2ccccc2)cc1
- Activity (Plasmodium berghei [9]): 81.6%
- MST (Plasmodium berghei [21]): 11.66 days

Structure (SMILES): C=CCN1C(=O)CS/C1=N/NC(=O)c1cn(-c2ccccc2)nc1-c1ccc(OC)cc1
- Activity (Plasmodium berghei [9]): 79.31%
- MST (Plasmodium berghei [21]): 11.33 days

Structure (SMILES): COc1ccc(-c2nn(-c3ccccc3)cc2C(=O)N/N=C/c2ccccc2)cc1
- Activity (Plasmodium berghei [9]): 85.05%
- MST (Plasmodium berghei [21]): 9.33 days

Structure (SMILES): COc1ccc(-c2nn(-c3ccccc3)cc2C(=O)NNC(C)=O)cc1
- Activity (Plasmodium berghei [9]): 63.21%
- MST (Plasmodium berghei [21]): 6.66 days

Structure (SMILES): COc1ccc(-c2nn(-c3ccccc3)cc2C(=O)NNC(=S)Nc2ccccc2)cc1
- Activity (Plasmodium berghei [9]): 73.56%
- MST (Plasmodium berghei [21]): 6.66 days

Structure (SMILES): COc1ccc(-c2nn(-c3ccccc3)cc2C(=O)N/N=C/c2cccc(O)c2)cc1
- Activity (Erythrocyte [1]): 54.31%
- Activity [2]: Non-Toxic
- Activity (Erythrocyte [4]): 32%
- pIC50 (Erythrocyte [5]): 4.80
- Activity (PBMC [6]): 54.42%
- pIC50 (PBMC [7]): 3.00
- Activity (PBMC [8]): 12.78%
- Activity (Plasmodium berghei [9]): 97.7%
- Activity (Plasmodium berghei [10]): Active
- Activity (Erythrocyte [11]): 40%
- Activity [12]: Non-Toxic
- Activity (Erythrocyte [13]): 44%
- Activity (Erythrocyte [14]): 49.03%
- pIC50 (Erythrocyte [15]): 3.88
- Ratio IC50 (Plasmodium falciparum [22]): 13
- Activity [16]: Non-Toxic
- pIC50 (Plasmodium falciparum [17]): 7.85
- Activity (Erythrocyte [18]): 59.58%
- selectivity ratio [19]: 70000
- Activity (PBMC [20]): -19.18%

Structure (SMILES): CCc1nc(N)nc(N)c1-c1ccc(Cl)cc1 [PYRIMETHAMINE]
- Activity (Plasmodium berghei [9]): 100%
- Activity (Plasmodium berghei [10]): Active
- pIC50 (Plasmodium falciparum [17]): 7.90

Structure (SMILES): C=CCn1c(-c2ccc(Br)cc2)cs/c1=N/NC(=O)c1cn(-c2ccccc2)nc1-c1ccc(OC)cc1
- Activity (Erythrocyte [1]): 57.79%
- Activity [2]: Non-Toxic
- Activity (Erythrocyte [4]): 16%
- pIC50 (Erythrocyte [5]): 4.86
- Activity (PBMC [6]): 16.05%
- pIC50 (PBMC [7]): 3.65
- Activity (PBMC [8]): 39.93%
- Activity (Plasmodium berghei [9]): 90.8%
- Activity (Plasmodium berghei [10]): Active
- Activity (Erythrocyte [11]): 59%
- Activity [12]: Non-Toxic
- Activity (Erythrocyte [13]): 68%
- Activity (Erythrocyte [14]): 35.23%
- pIC50 (Erythrocyte [15]): 4.10
- Activity [16]: Non-Toxic
- pIC50 (Plasmodium falciparum [17]): 7.50
- Activity (Erythrocyte [18]): 80.34%
- Activity (PBMC [20]): 8.46%

Structure (SMILES): COc1ccc(-c2nn(-c3ccccc3)cc2C(=O)N/N=C/c2ccncc2)cc1
- Activity (Plasmodium berghei [9]): 79.31%
- MST (Plasmodium berghei [21]): 8.83 days

Structure (SMILES): COc1ccc(-c2nn(-c3ccccc3)cc2-c2n[nH]c(=S)n2-c2ccccc2)cc1
- Activity (Plasmodium berghei [9]): 73.56%
- MST (Plasmodium berghei [21]): 7.66 days

Structure (SMILES): C=CCn1c(-c2cn(-c3ccccc3)nc2-c2ccc(OC)cc2)n[nH]c1=S
- Activity (Plasmodium berghei [9]): 63.21%
- MST (Plasmodium berghei [21]): 5.5 days

Structure (SMILES): COc1ccc(-c2nn(-c3ccccc3)cc2C(=O)N/N=C2/SCC(=O)N2c2ccccc2)cc1
- Activity (Plasmodium berghei [9]): 82.75%
- MST (Plasmodium berghei [21]): 12.83 days

Structure (SMILES): COc1ccc(-c2nn(-c3ccccc3)cc2C(=O)N/N=c2/scc(-c3ccccc3)n2-c2ccccc2)cc1
- Ratio IC50 [23]: 71
- Activity (Erythrocyte [1]): 81.19%
- Activity [2]: Non-Toxic
- Activity (Erythrocyte [4]): 41%
- pIC50 (Erythrocyte [5]): 5.46
- Activity (PBMC [6]): -1.63%
- pIC50 (PBMC [7]): 3.72
- Activity (PBMC [8]): 48.27%
- Activity (Plasmodium berghei [9]): 97.7%
- Activity (Plasmodium berghei [10]): Active
- Activity (Erythrocyte [11]): 79%
- Activity [12]: Non-Toxic
- Activity (Erythrocyte [13]): 99.8%
- Activity (Erythrocyte [14]): 56.11%
- pIC50 (Erythrocyte [15]): 3.86
- Activity [16]: Non-Toxic
- pIC50 (Plasmodium falciparum [17]): 7.31
- Activity (Erythrocyte [18]): 106.28%
- Activity (PBMC [20]): -6.2%

Structure (SMILES): COc1ccc(-c2nn(-c3ccccc3)cc2C(=O)N/N=C/c2cccs2)cc1
- Activity (Plasmodium berghei [9]): 86.2%
- MST (Plasmodium berghei [21]): 11.5 days

Structure (SMILES): COc1ccc(-c2nn(-c3ccccc3)cc2C(=O)N/N=C/c2ccc(F)cc2)cc1
- Activity (Plasmodium berghei [9]): 67.81%
- MST (Plasmodium berghei [21]): 10.5 days

Structure (SMILES): C=CCn1c(-c2ccccc2)cs/c1=N/NC(=O)c1cn(-c2ccccc2)nc1-c1ccc(OC)cc1
- Activity (Plasmodium berghei [9]): 71.26%
- MST (Plasmodium berghei [21]): 7.33 days
